Assay results published in ChEMBL document CHEMBL1687888, “Synthesis, hypoxia-selective cytotoxicity of new 3-amino-1,2,4-benzotriazine-1,4-dioxide derivatives” (Eur J Med Chem, 2011).
The source made the active and inactive calls. The rule behind the calls is not given here.

Tests used:
SMMC-7721 [1] = assay: Cytotoxicity against human SMMC7721 cells for 72 hrs under hypoxic condition by MTT assay; assay type: functional, cell-based; details: SMMC-7721, 72 h
Procedure, shortened: (§1)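 RPMI-1640 with heat-inactivated 10% FBS plus penicillin/streptomycin; hypoxia 3% O2, 5% CO2 or normoxia 20% O2, 5% CO2, 37 °C. Compounds dissolved in DMSO at 10.0 mg/mL (stock), then diluted; cells seeded 5×10³ per well. Viability read by MTT kit; IC50 taken as concentration giving 50% absorbance inhibition versus control cells.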

SMMC-7721 [2] = assay: Cytotoxicity against human SMMC7721 cells for 72 hrs under normoxic condition by MTT assay; assay type: functional, cell-based; details: SMMC-7721, 72 h; procedure, shortened: as §1
K562 [3] = assay: Cytotoxicity against human K562 cells for 72 hrs under hypoxic condition by MTT assay; assay type: functional, cell-based; details: K562, 72 h; procedure, shortened: as §1
K562 [4] = assay: Cytotoxicity against human K562 cells for 72 hrs under normoxic condition by MTT assay; assay type: functional, cell-based; details: K562, 72 h; procedure, shortened: as §1
KB [5] = assay: Cytotoxicity against human KB cells for 72 hrs under hypoxic condition by MTT assay; assay type: functional, cell-based; procedure, shortened: as §1
KB [6] = assay: Cytotoxicity against human KB cells for 72 hrs under normoxic condition by MTT assay; assay type: functional, cell-based; procedure, shortened: as §1
A549 [7] = assay: Cytotoxicity against human A549 cells for 72 hrs under hypoxic condition by MTT assay; assay type: functional, cell-based; details: A549, 72 h; procedure, shortened: as §1
A549 [8] = assay: Cytotoxicity against human A549 cells for 72 hrs under normoxic condition by MTT assay; assay type: functional, cell-based; details: A549, 72 h; procedure, shortened: as §1
PC-3 [9] = assay: Cytotoxicity against human PC3 cells for 72 hrs under hypoxic condition by MTT assay; assay type: functional, cell-based; details: PC-3, 72 h; procedure, shortened: as §1
PC-3 [10] = assay: Cytotoxicity against human PC3 cells for 72 hrs under normoxic condition by MTT assay; assay type: functional, cell-based; details: PC-3, 72 h; procedure, shortened: as §1
K562 [11] = assay: Induction of apoptosis in human K562 cells under normoxic condition assessed as DNA fragmentation at 10 uM for 48 hrs using propidium iodide by flow cytometry; assay type: functional, cell-based
Procedure, shortened: (§2)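 K562 held under hypoxia (3% O2, 5% CO2) or normoxia (20% O2, 5% CO2) at 37 °C, treated 48 h. Cells washed in PBS, fixed in 75% ethanol at −20 °C overnight, RNase-treated 30 min at 37 °C, PI-stained 30 min at room temperature in the dark. DNA content and apoptotic fraction read by flow cytometry.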

K562 [12] = assay: Induction of apoptosis in human K562 cells under hypoxic condition assessed as DNA fragmentation at 10 uM for 48 hrs using propidium iodide by flow cytometry; assay type: functional, cell-based; procedure, shortened: as §2
K562 [13] = assay: Induction of apoptosis in human K562 cells under normoxic condition assessed as accumulation at Sub-G1 phase at 10 uM for 48 hrs using propidium iodide by flow cytometry (reference value: 5.27%); assay type: functional
K562 [14] = assay: Induction of apoptosis in human K562 cells under hypoxic condition assessed as accumulation at Sub-G1 phase at 10 uM for 48 hrs using propidium iodide by flow cytometry (reference value: 13.03%); assay type: functional
K562 [15] = assay: Induction of apoptosis in human K562 cells under hypoxic condition assessed as decrease in procaspase-3 level at 10 uM for 48 hrs by Western blotting; assay type: functional, cell-based
Procedure, shortened: (§3)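 K562 treated 48 h under hypoxia (3% O2) or normoxia (20% O2), 5% CO2, 37 °C. Lysis buffer: 150 mM NaCl, 50 mM Tris-HCl pH 8.0, 2 mM EGTA, 2 mM EDTA, 25 mM NaF, 25 mM β-glycerophosphate, 0.2% Triton X-100, 0.3% NP-40, 0.1 mM PMSF. Extracts immunoblotted for procaspase-3, cleaved caspase-3, PARP and XIAP.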

K562 [16] = assay: Induction of apoptosis in human K562 cells under hypoxic condition assessed as decrease in XIAP level at 10 uM for 48 hrs by Western blotting; assay type: functional, cell-based; procedure, shortened: as §3
K562 [17] = assay: Induction of apoptosis in human K562 cells under hypoxic condition assessed as decrease in PARP level at 10 uM for 48 hrs by Western blotting; assay type: functional, cell-based; procedure, shortened: as §3
K562 [18] = assay: Induction of apoptosis in human K562 cells under hypoxic condition assessed as caspase-3 cleavage at 10 uM for 48 hrs by Western blotting; assay type: functional, cell-based; procedure, shortened: as §3
K562 [19] = assay: Induction of apoptosis in human K562 cells under hypoxic condition assessed as decrease in XIAP level at 10 uM for 48 hrs by Western blotting
K562 [20] = assay: Induction of apoptosis in human K562 cells under hypoxic condition assessed as decrease in PARP level at 10 uM for 48 hrs by Western blotting
K562 [21] = assay: Induction of apoptosis in human K562 cells under hypoxic condition assessed as decrease in procaspase-3 level at 10 uM for 48 hrs by Western blotting

Structure (SMILES)	IC50 (SMMC-7721 [1]) [µM]	IC50 (SMMC-7721 [2]) [µM]	IC50 (K562 [3]) [µM]	IC50 (K562 [4]) [µM]	IC50 (KB [5]) [µM]	IC50 (KB [6]) [µM]	IC50 (A549 [7]) [µM]	IC50 (A549 [8]) [µM]	IC50 (PC-3 [9]) [µM]	IC50 (PC-3 [10]) [µM]	also measured
[O-][n+]1nc(NCOC2CCCCC2)[n+]([O-])c2ccccc21	4.17	28.2	4.88	10.8	22.1	4.39	1.2	5.18	6.67	3.25	–
[O-][n+]1nc(NCOCc2ccccc2)[n+]([O-])c2ccccc21	4.79	20.1	4.69	16.1	12.3	5.72	4.14	10.8	11.9	13.4	–
COc1ccc(COCNc2n[n+]([O-])c3ccccc3[n+]2[O-])cc1	1.15	22	0.66	20.1	14.2	4.06	3.32	7.64	52.8	14.5	Activity (K562 [11]): Active; Activity (K562 [12]): Active; Activity (K562 [13]): 14.95%; Activity (K562 [14]): 54.24%; Activity (K562 [15]): Active; Activity (K562 [16]): Active; Activity (K562 [17]): Active; Activity (K562 [18]): Active; Activity (K562 [19]): Active; Activity (K562 [20]): Active; Activity (K562 [21]): Active
CCCCCOCNc1n[n+]([O-])c2cc(OC)ccc2[n+]1[O-]	0.55	12.9	0.45	7.11	16.9	2.81	2.51	5.04	30.9	3.63	–
CC(OCNc1n[n+]([O-])c2ccccc2[n+]1[O-])c1ccccc1 (stereo not drawn)	2.47	12.9	2.24	8.72	14	2.51	2.81	2.71	10.7	6.08	–
COc1ccc2c(c1)[n+]([O-])nc(NCOCc1ccccc1)[n+]2[O-]	1.19	21.4	0.24	27.5	18.1	2.4	4.47	2.5	88.5	8.58	–
[O-][n+]1nc(NCOCc2ccc(Cl)cc2)[n+]([O-])c2ccccc21	0.81	14.5	1.85	3.26	8.26	1.3	2.19	1.47	5.1	5.76	–
CCCOCNc1n[n+]([O-])c2ccccc2[n+]1[O-]	5.53	19.5	3.89	17.6	10.2	1.95	3.74	7.46	7.4	14.2	–
COCNc1n[n+]([O-])c2ccccc2[n+]1[O-]	2.48	6.67	3.79	7.8	9.07	1.58	2.77	7.45	4.27	7.51	–
CCCOCNc1n[n+]([O-])c2cc(OC)ccc2[n+]1[O-]	1.07	2.88	3.52	4.28	12	3.2	2.54	2.81	10.6	6.57	–
Nc1n[n+]([O-])c2ccccc2[n+]1[O-] [TIRAPAZAMINE]	4.75	32.8	1.81	19.4	18.7	6.29	1.93	7.43	1.17	21	–
CCCCCCCOCNc1n[n+]([O-])c2ccccc2[n+]1[O-]	3.09	7.03	6.17	2.97	14	2.52	3.49	2.61	0.39	1.21	–
CCOCNc1n[n+]([O-])c2ccccc2[n+]1[O-]	4.23	27.1	4.99	15.4	22.5	2.8	4.09	10.5	7.4	15.9	Activity (K562 [11]): Active; Activity (K562 [12]): Active; Activity (K562 [13]): 14.13%; Activity (K562 [14]): 33.07%; Activity (K562 [15]): Active; Activity (K562 [16]): Active; Activity (K562 [17]): Active; Activity (K562 [18]): Active; Activity (K562 [19]): Active; Activity (K562 [20]): Active; Activity (K562 [21]): Active
CCCCOCNc1n[n+]([O-])c2ccccc2[n+]1[O-]	3.99	21.1	3.24	17.6	15.2	1.75	2.32	6.31	6.01	14.7	–
[O-][n+]1nc(NCOCc2ccc(C(F)(F)F)cc2)[n+]([O-])c2ccccc21	0.78	9.45	1.24	18.3	19.8	0.39	4.27	8.42	9.31	7.65	Activity (K562 [11]): Active; Activity (K562 [12]): Active; Activity (K562 [13]): 9.5%; Activity (K562 [14]): 32.11%; Activity (K562 [15]): Active; Activity (K562 [16]): Active; Activity (K562 [17]): Active; Activity (K562 [18]): Active; Activity (K562 [19]): Active; Activity (K562 [20]): Active; Activity (K562 [21]): Active
O=[N+]([O-])c1cccc(COCNc2n[n+]([O-])c3ccccc3[n+]2[O-])c1	0.52	8.54	0.65	5.65	16.6	0.58	3.44	2.89	> 100	3.07	–
CCCCCOCNc1n[n+]([O-])c2ccccc2[n+]1[O-]	3.05	17	3.3	14.5	39.5	1.22	2.9	6.46	8.51	9.2	–
COc1ccc2c(c1)[n+]([O-])nc(NCOC(C)c1ccccc1)[n+]2[O-] (stereo not drawn)	0.74	8.04	0.25	6.69	12.4	0.22	0.22	3.13	> 100	4.14	–
CC(C)CCOCNc1n[n+]([O-])c2ccccc2[n+]1[O-]	2.86	15.9	5.85	13.1	5.21	3.04	2.11	7.27	7.52	11.1	–
